Results published in ChEMBL document CHEMBL4049426, “Identification of the Clinical Candidate (R)-(1-(4-Fluorophenyl)-6-((1-methyl-1H-pyrazol-4-yl)sulfonyl)-4,4a,5,6,7,8-hexahydro-1H-pyrazolo[3,4-g]isoquinolin-4a-yl)(4-(trifluoromethyl)pyridin-2-yl)methanone (CORT125134): A Selective Glucocorticoid Receptor (GR) Antagonist” (J Med Chem, 2017).

Tests used:
[1] = Protein binding in monkey plasma; format: ADME, cell-free, Macaca mulatta; conditions: rhesus monkey, read-out: PPB (converted)
[2] = organism: Macaca mulatta; experiment: Agonist activity at monkey glucocorticoid receptor in primary hepatocytes assessed as induction of tyrosine amino transferase activity measured after 20 hrs; format: cell-based
[3] = biological target: Cytochrome P450 3A4 (Homo sapiens, UniProt P08684); experiment: Time-dependent inhibition of CYP3A4 (unknown origin); format: ADME
Cytochrome P450 3A4, sequence (P08684 whole entry): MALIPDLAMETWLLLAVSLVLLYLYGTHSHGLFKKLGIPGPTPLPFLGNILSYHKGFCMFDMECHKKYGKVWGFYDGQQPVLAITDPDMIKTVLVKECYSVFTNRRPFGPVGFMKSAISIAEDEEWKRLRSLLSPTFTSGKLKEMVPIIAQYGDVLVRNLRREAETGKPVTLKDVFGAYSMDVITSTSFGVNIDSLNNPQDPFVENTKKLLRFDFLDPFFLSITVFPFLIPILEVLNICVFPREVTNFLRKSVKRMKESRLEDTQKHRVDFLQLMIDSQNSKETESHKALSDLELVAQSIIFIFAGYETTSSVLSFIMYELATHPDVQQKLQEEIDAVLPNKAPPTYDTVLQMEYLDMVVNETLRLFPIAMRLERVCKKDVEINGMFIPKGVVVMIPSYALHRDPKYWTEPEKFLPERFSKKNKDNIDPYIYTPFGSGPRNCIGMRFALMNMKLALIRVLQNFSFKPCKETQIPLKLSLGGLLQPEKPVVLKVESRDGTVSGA

[4] = AUC in monkey plasma at 20 mg/kg, po measured up to 24 hrs by LC/MS analysis; format: ADME, organism-based, Macaca mulatta; parameters: dose 20 mg/kg, time < 24 hr, route oral; conditions: rhesus monkey
Summary of the method: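 Monkey i.v./p.o. study: oral 20mg/kg in 10% DMSO, 0.1% Tween 80, 0.5% hydroxypropylmethylcellulose in water; i.v. dose 1mg/kg.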

[5] = biological target: T1, Glucocorticoid receptor (Canis lupus familiaris, UniProt A0A8C0QLS2); experiment: (§1) Agonist activity at dog glucocorticoid receptor in primary hepatocytes assessed as induction of tyrosine amino transferase activity measured after 20 hrs; format: cell-based
T1 sequence (A0A8C0QLS2 whole entry): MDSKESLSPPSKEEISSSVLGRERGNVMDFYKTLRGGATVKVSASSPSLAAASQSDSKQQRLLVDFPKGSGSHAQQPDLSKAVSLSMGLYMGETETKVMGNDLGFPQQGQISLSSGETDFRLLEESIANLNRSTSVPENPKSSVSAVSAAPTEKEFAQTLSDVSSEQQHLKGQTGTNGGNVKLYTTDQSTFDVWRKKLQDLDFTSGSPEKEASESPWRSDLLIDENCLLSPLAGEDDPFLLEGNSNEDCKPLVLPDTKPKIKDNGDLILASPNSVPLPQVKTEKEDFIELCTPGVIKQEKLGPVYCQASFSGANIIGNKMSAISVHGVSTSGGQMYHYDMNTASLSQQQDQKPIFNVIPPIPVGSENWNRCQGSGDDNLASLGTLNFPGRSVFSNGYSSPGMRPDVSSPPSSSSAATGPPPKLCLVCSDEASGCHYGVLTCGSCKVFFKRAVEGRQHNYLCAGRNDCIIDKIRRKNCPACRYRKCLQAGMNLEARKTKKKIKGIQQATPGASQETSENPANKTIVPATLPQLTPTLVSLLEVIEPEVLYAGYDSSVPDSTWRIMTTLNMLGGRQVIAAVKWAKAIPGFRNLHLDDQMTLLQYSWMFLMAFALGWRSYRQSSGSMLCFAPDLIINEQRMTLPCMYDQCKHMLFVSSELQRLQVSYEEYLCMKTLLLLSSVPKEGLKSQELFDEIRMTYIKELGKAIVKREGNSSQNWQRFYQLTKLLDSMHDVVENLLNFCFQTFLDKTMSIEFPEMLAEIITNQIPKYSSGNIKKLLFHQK

[6] = biological target: T2, Glucocorticoid receptor (Canis lupus familiaris) (UniProt A0A8C0QLS2); experiment: as §1; format: cell-based
T2 sequence (whole entry): T1 sequence (A0A8C0QLS2 whole entry)

[7] = biological target: T3, Cytochrome P450 1A2 (Homo sapiens, UniProt P05177); experiment: Inhibition of CYP1A2 (unknown origin); format: ADME
T3 sequence (P05177 whole entry): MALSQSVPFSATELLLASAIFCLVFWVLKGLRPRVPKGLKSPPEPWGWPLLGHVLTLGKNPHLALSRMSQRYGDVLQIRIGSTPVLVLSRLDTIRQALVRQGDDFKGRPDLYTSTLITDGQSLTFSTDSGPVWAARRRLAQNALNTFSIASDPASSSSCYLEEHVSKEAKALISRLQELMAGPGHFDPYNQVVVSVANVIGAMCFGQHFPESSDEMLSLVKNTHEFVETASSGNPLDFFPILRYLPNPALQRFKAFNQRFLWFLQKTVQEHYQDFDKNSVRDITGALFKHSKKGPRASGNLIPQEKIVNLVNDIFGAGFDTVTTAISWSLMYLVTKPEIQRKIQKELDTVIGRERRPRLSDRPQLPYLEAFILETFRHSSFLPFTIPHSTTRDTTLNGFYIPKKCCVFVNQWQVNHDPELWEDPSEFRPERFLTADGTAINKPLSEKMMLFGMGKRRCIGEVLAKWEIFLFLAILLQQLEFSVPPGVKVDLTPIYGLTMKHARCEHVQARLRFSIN

[8] = biological target: T4, Glucocorticoid receptor (Homo sapiens) (UniProt P04150); experiment: Agonist activity at glucocorticoid receptor in human primary hepatocytes assessed as induction of tyrosine amino transferase activity measured after 20 hrs relative to control; format: cell-based
T4 sequence (whole entry): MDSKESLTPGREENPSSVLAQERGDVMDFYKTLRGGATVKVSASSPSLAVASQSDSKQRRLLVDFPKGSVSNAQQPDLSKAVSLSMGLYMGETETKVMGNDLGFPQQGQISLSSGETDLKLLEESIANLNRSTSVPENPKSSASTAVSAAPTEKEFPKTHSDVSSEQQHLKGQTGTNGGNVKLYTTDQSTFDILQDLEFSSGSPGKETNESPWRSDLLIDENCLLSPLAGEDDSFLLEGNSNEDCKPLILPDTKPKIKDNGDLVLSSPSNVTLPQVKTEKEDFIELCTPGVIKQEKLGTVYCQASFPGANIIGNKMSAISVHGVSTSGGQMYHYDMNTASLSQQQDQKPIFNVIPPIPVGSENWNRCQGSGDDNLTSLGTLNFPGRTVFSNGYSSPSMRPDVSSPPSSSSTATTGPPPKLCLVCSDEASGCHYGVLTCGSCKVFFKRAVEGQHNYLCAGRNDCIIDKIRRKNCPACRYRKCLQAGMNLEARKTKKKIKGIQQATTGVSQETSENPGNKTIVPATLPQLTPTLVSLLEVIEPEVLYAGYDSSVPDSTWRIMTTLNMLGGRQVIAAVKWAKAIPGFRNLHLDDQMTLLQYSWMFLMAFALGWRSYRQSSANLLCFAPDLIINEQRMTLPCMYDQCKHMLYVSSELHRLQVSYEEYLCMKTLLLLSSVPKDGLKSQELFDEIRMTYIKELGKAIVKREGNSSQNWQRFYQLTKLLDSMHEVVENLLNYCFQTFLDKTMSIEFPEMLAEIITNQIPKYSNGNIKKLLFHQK

[9] = Cmax in Sprague-Dawley CD-1 rat plasma at 3 mg/kg, po administered as cassette dose via gavage measured up to 24 hrs by LC/MS analysis; format: ADME, organism-based; parameters: dose 3 mg/kg, route oral
Summary of the method: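 Three male Sprague Dawley CD-1 rats (220-250g) with jugular vein catheters; three test compounds plus a reference dosed together by oral gavage, 3mg/kg each, in DMSO:0.5% methylcellulose 10:90 (0.6mg/mL per compound), 5mL/kg. Plasma sampled pre-dose and at 0.25, 0.5, 1, 2, 4, 6, 8, 24 h; LC/MS.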

[10] = biological target: T3, Cytochrome P450 1A2; experiment: Induction of CYP1A2 in human hepatocytes; format: ADME, cell-based
[11] = AUC in Sprague-Dawley CD-1 rat plasma at 5 mg/kg, po administered through gavage measured up to 24 hrs by LC/MS analysis; format: ADME, organism-based; parameters: dose 5 mg/kg, time < 24 hr, route oral
Summary of the method: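 Jugular-catheterized male Sprague Dawley CD-1 rats (220-250g). Oral arm: five rats, 5mg/kg gavage, 1mg/mL in DMSO:0.5% methylcellulose 10:90, 5mL/kg, sampled pre-dose and 0.25-24 h. i.v. arm: three rats, 1mg/kg, 0.5mg/mL in DMSO:PEG400:propylene glycol 10:45:45, sampled pre-dose and 0.08-24 h. Plasma by LC/MS.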

**Q.** Which results are given for `Cn1cc(S(=O)(=O)N2CCC3=Cc4c(cnn4-c4ccc(F)cc4)C[C@]3(C(=O)c3cc(C(F)(F)F)ccn3)C2)cn1` [RELACORILANT]?
**A.** fraction unbound [1]: 0.011; Emax [2]: 0%; TDI [3]: Not Active; AUC at 24 h [4]: 11700 ng·h/mL; EC50 [5]: > 10 µM; Emax [6]: 80%; IC50 [7]: > 10 µM; Emax [8]: 0%; Cmax [9]: 262 ng/mL; Activity [10]: Not Active; AUC at 24 h [11]: 1550 ng·h/mL
